Columns and labels:
Glutamate NMDA receptor = experiment: Binding affinity against phencyclidine (PCP) site of N-methyl-D-aspartate glutamate receptor from rat brain, using [3H]- TCP as radioligand.
Procedure, shortened: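 Male Sprague-Dawley rat whole-brain membranes, washed by repeated homogenization/centrifugation in 50 mM Tris-HCl pH 7.7, frozen at -70 °C, assayed in 5 mM Tris-HCl at 0.5 mg protein/tube. [3H]TCP about 1 nM final with varying compound concentrations, 25 min at room temperature. Nonspecific binding with 100 μM PCP. Filtration, scintillation counting, Ki calculated. At least three determinations in triplicate.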

[1] = Neuroprotection was determined against NMDA induced cell death in cultured mouse cortical neuron.; format: functional
Procedure, shortened: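 Primary cortical neurons from Swiss-Webster mouse embryos at 16 days post conception, trypsinized, plated at 50 000 cells/well, cytosine arabinoside from day 5, used on day 13. Cells were washed and exposed 30 min to 500 µM NMDA with or without varying concentrations of test agent in MEM, then returned to MEM alone. MK-801 10 µM served as positive control.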

| SMILES | Ki (Glutamate NMDA receptor) | IC50 [1] |
| --- | --- | --- |
| CCOC1(OCC)C2c3ccccc3C([n+]3cnn(C)c32)C1(C)C (configuration not stated) | 0.03 µM |  |
| c1ccc(CCCn2cc[n+]3c2C2c4ccccc4C3CC2(c2ccoc2)c2ccoc2)cc1 (configuration not stated) | 0.068 µM |  |
| CCCCn1cc[n+]2c1C1c3ccccc3C2CC1(c1ccoc1)c1ccoc1 (configuration not stated) | 0.036 µM |  |
| CCOC1(OCC)C2c3ccccc3C([n+]3ccsc32)C1(C)C (configuration not stated) | 0.0061 µM | 0.173 µM |
| c1ccc2c(c1)C1CC(c3ccoc3)(c3ccoc3)C2c2n(Cc3ccc4ccccc4c3)cc[n+]21 (configuration not stated) | 0.33 µM |  |
| C1=C[N+]2=C(C1c1cccc3ccccc13)C1c3ccccc3C2CC1(c1ccoc1)c1ccoc1 (configuration not stated) | 0.329 µM |  |
| Cn1nc[n+]2c1C1c3ccccc3C2CC1(c1ccoc1)c1ccoc1 (configuration not stated) | 0.014 µM |  |
| c1ccc2c(c1)C1CC(c3ccoc3)(c3ccoc3)C2c2scc[n+]21 (configuration not stated) | 0.0029 µM | 0.05 µM |
| c1ccc2c(c1)C1CC(c3ccoc3)(c3ccoc3)C2c2cccc[n+]21 (configuration not stated) |  | 0.045 µM |
| CCOC1(OCC)C2c3ccccc3C([n+]3ccn(Cc4ccccc4)c32)C1(C)C (configuration not stated) | 0.01 µM |  |
| CCOC1(OCC)C2c3ccccc3C([n+]3ccn(C)c32)C1(C)C (configuration not stated) | 0.0082 µM | 0.053 µM |
| C[C@]12N[C@H](Cc3ccccc31)c1ccccc12 [DIZOCILPINE] |  | 0.067 µM |
| CCOC1(OCC)C2c3ccccc3C([n+]3ccccc32)C1(C)C (configuration not stated) |  | 0.06 µM |
| c1ccc(C(c2ccccc2)n2cc[n+]3c2C2c4ccccc4C3CC2(c2ccoc2)c2ccoc2)cc1 (configuration not stated) | 0.306 µM |  |
| Cn1cc[n+]2c1C1c3ccccc3C2CC1(c1ccoc1)c1ccoc1 (configuration not stated) | 0.0029 µM | 0.257 µM |
| c1ccc(-n2cc[n+]3c2C2c4ccccc4C3CC2(c2ccoc2)c2ccoc2)cc1 (configuration not stated) | 0.052 µM |  |
| c1ccc(Cn2cc[n+]3c2C2c4ccccc4C3CC2(c2ccoc2)c2ccoc2)cc1 (configuration not stated) | 0.0077 µM | 0.042 µM |

— ChEMBL document CHEMBL1128370, “Novel NMDA antagonists: replacement of the pyridinium ring of 6,11-ethanobenzo[b]quinolizinium cations with heteroisoquinolinium cations” (J Med Chem, 1995)
